ChEMBL document CHEMBL3865847, “The synthesis and biological evaluation of alkyl and benzyl naphthyridinium analogs of eupolauridine as potential antimicrobial and cytotoxic agents” (Bioorg Med Chem, 2016)

Assays:
Candida albicans = assay: Antimicrobial activity against Candida albicans B311; format: functional
How it was run: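 Cultured in Sabouraud dextrose broth 24 h, counted by hemocytometer, diluted to 10,000 CFU/mL. Added to serially diluted samples in 96-well plates, top final concentration 50 µg/mL (≤2.5% DMSO), incubated 37 °C. Growth by A630. MIC is the lowest concentration giving 80% inhibition against controls; IC50 from concentration versus % growth plots.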

Cryptococcus neoformans = assay: Antimicrobial activity against Cryptococcus neoformans ATCC 52657; format: functional
How it was run: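 Grown in mycophil broth 72 h, hemocytometer-counted, diluted to 200,000 CFU/mL. Exposed to diluted samples in 96-well plates, maximum final 50 µg/mL (DMSO up to 2.5%), incubated 30 °C. A630 readout. MIC is the lowest concentration inhibiting 80% of growth versus controls; IC50 read from concentration versus % growth graphs.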

Pseudomonas aeruginosa = assay: Antimicrobial activity against Pseudomonas aeruginosa ATCC 15442; format: functional
How it was run: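 Pseudomonas grown 24 h in trypticase soy broth, diluted 1:50. Combined with diluted samples in 96-well plates, top final concentration 50 µg/mL (≤2.5% DMSO), 37 °C incubation. Growth read at 630 nm. MIC is the lowest tested concentration inhibiting 80% of growth versus controls; IC50 from concentration versus % growth graphs.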

[1] = tested on: Mycobacterium intracellulare; assay: Antimicrobial activity against Mycobacterium intracellulare ATCC 23068; format: functional
How it was run: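 Mycobacterium grown 72 h in Middlebrook medium with OADC supplement, diluted 1:30 in broth. Incubated at 37 °C with diluted samples in 96-well plates, highest final 50 µg/mL, DMSO at most 2.5%. Absorbance at 630 nm. MIC = lowest concentration with 80% growth inhibition relative to controls; IC50 from concentration versus % growth plots.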

Plasmodium falciparum = assay: Antimalarial activity against Plasmodium falciparum D6 infected in RBC after 48 hrs by lactate dehydrogenase assay; format: functional; settings: D6, 48 h
How it was run: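 Parasites grown in A+ human erythrocytes in RPMI 1640 with 10% A+ human serum, 25 mM HEPES, 27 mM bicarbonate, 60 µg/mL amikacin, 37 °C under 90% N2/5% O2/5% CO2. Infected cells exposed 48 h in microtiter wells, highest concentration 4.8 µg/mL. Growth read by Malstat reagent (parasite LDH) with nitro blue tetrazolium reduction, absorbance 630 nm.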

[2] = Cytotoxicity against human SK-MEL cells assessed as cell growth inhibition after 48 hrs by neutral red dye based assay; format: functional
How it was run: (§1)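 Cells kept in RPMI-1640 with 10% bovine serum and 60 µg/mL amikacin, 37 °C, 5% CO2. Seeded at 25,000 cells/well, left 24 h to adhere. Samples diluted in RPMI added, highest final concentration 10 µg/mL. Growth measured by neutral red uptake after 48 h exposure.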

[3] = Cytotoxicity against human KB cells assessed as cell growth inhibition after 48 hrs by neutral red dye based assay; format: functional; how it was run: as §1
[4] = Cytotoxicity against human BT549 cells assessed as cell growth inhibition after 48 hrs by neutral red dye based assay; format: functional; settings: BT-549, 48 h; how it was run: as §1
[5] = Cytotoxicity against human SKOV3 cells assessed as cell growth inhibition after 48 hrs by neutral red dye based assay; format: functional; settings: SK-OV-3, 48 h; how it was run: as §1
[6] = Cytotoxicity against African green monkey Vero cells assessed as cell growth inhibition at 10 ug/ml after 48 hrs by neutral red dye based assay; format: toxicity; settings: chlorocebus sabaeus; how it was run: as §1
[7] = Inhibition of Candida albicans DNA topoisomerase 1 using pHOT1 as substrate after 30 mins by agarose gel electrophoresis
How it was run: (§2)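 Relaxation of supercoiled to relaxed DNA by TopoI measured with a commercial TopoI drug kit following kit protocol. IC50 calculated from dose-response curves of % inhibition versus concentration.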

DNA topoisomerase 1 = molecular target: T1, DNA topoisomerase 1 (Homo sapiens, UniProt P11387); assay: Inhibition of human DNA topoisomerase 1 using pHOT1 as substrate after 30 mins by agarose gel electrophoresis; how it was run: as §2
T1 sequence (P11387 whole entry): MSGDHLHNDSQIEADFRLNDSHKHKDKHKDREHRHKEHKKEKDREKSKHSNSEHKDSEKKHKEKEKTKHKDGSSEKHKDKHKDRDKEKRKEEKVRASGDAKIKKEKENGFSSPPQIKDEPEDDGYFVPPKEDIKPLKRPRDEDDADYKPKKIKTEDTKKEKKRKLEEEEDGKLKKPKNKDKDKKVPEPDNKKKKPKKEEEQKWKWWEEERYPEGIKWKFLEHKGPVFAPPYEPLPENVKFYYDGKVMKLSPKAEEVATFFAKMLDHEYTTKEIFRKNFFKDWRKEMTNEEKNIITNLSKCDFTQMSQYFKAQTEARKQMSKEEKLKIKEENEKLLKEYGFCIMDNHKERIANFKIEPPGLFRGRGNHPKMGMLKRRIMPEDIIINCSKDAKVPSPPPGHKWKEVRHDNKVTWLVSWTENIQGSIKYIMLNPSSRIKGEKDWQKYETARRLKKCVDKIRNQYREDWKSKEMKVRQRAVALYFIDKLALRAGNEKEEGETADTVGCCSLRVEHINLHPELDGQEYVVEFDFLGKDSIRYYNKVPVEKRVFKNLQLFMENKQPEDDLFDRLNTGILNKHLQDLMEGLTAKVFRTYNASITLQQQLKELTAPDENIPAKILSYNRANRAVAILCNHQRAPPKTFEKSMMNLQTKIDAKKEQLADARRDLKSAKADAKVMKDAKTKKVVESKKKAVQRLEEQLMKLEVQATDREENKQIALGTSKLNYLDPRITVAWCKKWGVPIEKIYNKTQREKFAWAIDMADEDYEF

[8] = Selectivity index, ratio of IC50 for human DNA topoisomerase 1 to IC50 for Candida albicans DNA topoisomerase 1
Staphylococcus aureus = assay: Antimicrobial activity against methicillin-resistant Staphylococcus aureus; format: functional
How it was run: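 MRSA precultured 24 h, diluted 1:50 in broth, added to serially diluted samples in 96-well plates (highest final DMSO 2.5%), incubated at 37 °C. Growth measured as absorbance at 630 nm versus controls. MIC is the lowest concentration giving 80% inhibition; IC50 (50% inhibition) is read from concentration versus % growth plots.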

| SMILES | IC50 (Candida albicans) | MIC80 (Candida albicans) | IC50 (Cryptococcus neoformans) | MIC80 (Cryptococcus neoformans) | IC50 (Pseudomonas aeruginosa) | MIC80 [1] | IC50 (Plasmodium falciparum) | IC50 [2] | IC50 [3] | IC50 [4] | IC50 [5] | Activity [6] | IC50 [7] | IC50 (DNA topoisomerase 1) | Ratio IC50 [8] | IC50 (Staphylococcus aureus) |
| --- | --- | --- | --- | --- | --- | --- | --- | --- | --- | --- | --- | --- | --- | --- | --- | --- |
| Brc1cccc(C[n+]2ccc3ccnc4c3c2-c2ccccc2-4)c1.[Br-] | 2.5 µg/mL | 6.25 µg/mL | 0.3 µg/mL | 0.78 µg/mL | 40 µg/mL | 50 µg/mL | 0.013 µg/mL | 0.65 µg/mL | 0.18 µg/mL | 1.15 µg/mL | 0.095 µg/mL | Non-Toxic | 21 µg/mL | 48.4 µM | 0.95 | – |
| Clc1cccc(C[n+]2ccc3ccnc4c3c2-c2ccccc2-4)c1.[Br-] | 3 µg/mL | 6.25 µg/mL | 0.18 µg/mL | 0.78 µg/mL | – | 50 µg/mL | 0.0042 µg/mL | 1.15 µg/mL | 0.68 µg/mL | 1.6 µg/mL | 0.055 µg/mL | Non-Toxic | 21 µg/mL | 53.7 µM | 0.95 | – |
| Cc1ccc2c(c1)-c1c3c-2nccc3cc[n+]1Cc1ccccc1.[Br-] | 6.17 µg/mL | 12.5 µg/mL | 0.48 µg/mL | 1.56 µg/mL | – | 50 µg/mL | 0.062 µg/mL | 1.4 µg/mL | 0.52 µg/mL | 1.8 µg/mL | 0.58 µg/mL | Non-Toxic | 15 µg/mL | 45 µM | 0.86 | – |
| C[n+]1ccc2c3c(nc4ccccc42)-c2ccccc2-c31.[I-] | 23.3 µg/mL | 25 µg/mL | 2 µg/mL | 6.25 µg/mL | – | – | 0.033 µg/mL | – | 6.5 µg/mL | 7 µg/mL | 1.3 µg/mL | Non-Toxic | 1.5 µg/mL | 4.54 µM | – | 20 µg/mL |
| CC[n+]1ccc2c3c(nc4ccccc42)-c2ccccc2-c31.[I-] | 16.7 µg/mL | 25 µg/mL | 6 µg/mL | 12.5 µg/mL | 50 µg/mL | – | 0.033 µg/mL | – | 6.8 µg/mL | > 10 µg/mL | 1.3 µg/mL | Non-Toxic | 0.7 µg/mL | 1.71 µM | 1 | – |
| C[n+]1ccc2c3c(nc4ccccc42)-c2ccccc2-c31.Cc1ccc(S(=O)(=O)[O-])cc1 | 35 µg/mL | – | 1.93 µg/mL | 6.25 µg/mL | 50 µg/mL | – | 0.0385 µg/mL | > 10 µg/mL | 4.4 µg/mL | 7.5 µg/mL | 1.3 µg/mL | Non-Toxic | 0.7 µg/mL | 1.59 µM | – | – |
| COc1ccc2c(c1)-c1c3c-2nccc3cc[n+]1Cc1ccccc1.[Br-] | 16.7 µg/mL | 25 µg/mL | 0.7 µg/mL | 1.56 µg/mL | – | 50 µg/mL | 0.032 µg/mL | 1.5 µg/mL | 0.2 µg/mL | 1.1 µg/mL | 0.15 µg/mL | Non-Toxic | 5.75 µg/mL | 12.3 µM | 1.15 | – |
| Cc1ccc(C[n+]2ccc3ccnc4c3c2-c2ccccc2-4)cc1.[Br-] | 3.17 µg/mL | 6.25 µg/mL | 0.33 µg/mL | 0.78 µg/mL | – | 50 µg/mL | 0.0095 µg/mL | 1.9 µg/mL | 6.8 µg/mL | – | < 1.1 µg/mL | Non-Toxic | 11 µg/mL | 28.3 µM | 1 | 35 µg/mL |
| C[n+]1ccc2c3c(nc4cc5c(cc42)OCO5)-c2ccccc2-c31.[I-] | 16.1 µg/mL | 25 µg/mL | 0.37 µg/mL | 1.56 µg/mL | – | 50 µg/mL | 0.028 µg/mL | 5 µg/mL | 4.2 µg/mL | 1.2 µg/mL | 1.2 µg/mL | Non-Toxic | 0.425 µg/mL | 1.02 µM | 0.94 | – |
| Cc1cc2c3c(nc4ccccc42)-c2ccccc2-c3[n+]1C.[I-] | 25 µg/mL | 50 µg/mL | 1.83 µg/mL | 3.12 µg/mL | – | – | 0.02 µg/mL | > 10 µg/mL | 3.5 µg/mL | 5.4 µg/mL | 4.5 µg/mL | Non-Toxic | 0.5 µg/mL | 1.71 µM | 0.71 | 25 µg/mL |
